Test results reported in ChEMBL document CHEMBL2331168, “Anticonvulsant evaluation of aminoalkanol derivatives of 2- and 4-methylxanthone” (Bioorg Med Chem, 2013).
Active and inactive are the calls of the source.

Experiments:
Mus musculus [1] = assay: Protective index, ratio TD50 for albino mouse to ED50 for albino mouse by subcutaneous pentetrazole-induced seizure test after 1 hr; type: functional
Mus musculus [2] = assay: Anticonvulsant activity in ip dosed albino mouse assessed as protection against subcutaneous pentetrazole-induced seizures after 1 hr; type: functional
Mus musculus [3] = organism: Mus musculus; assay: Protective index, ratio TD50 for albino mouse to ED50 for albino mouse by maximal electroshock-induced seizure test after 1 hr; type: functional
Procedure, shortened: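 Protective index was calculated as mouse ip TD50 (rotorod) divided by mouse ip MES ED50, both obtained by quantitative dose-response testing at the stated post-dose time.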

Mus musculus [4] = assay: Anticonvulsant activity in ip dosed albino mouse assessed as protection against maximal electroshock-induced seizures after 1 hr; type: functional
Procedure, shortened: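 ED50, with 95% confidence intervals, was the ip dose protecting 50% of mice in the MES test. It was measured at the stated post-dose time in male albino mice given suspensions in 0.5% methylcellulose. MES used 60 Hz, 50 mA, 0.2 s corneal stimulation, and the endpoint was abolition of hindlimb tonic extension.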

[5] = Neurotoxicity in ip dosed albino mouse assessed as minimal motor impairment after 1 hr by rotorod test; type: toxicity, organism-based; conditions: in vivo
Procedure, shortened: (§1)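 TD50, with 95% confidence intervals, was the ip dose causing neurotoxicity in 50% of male albino mice. Deficit was judged on the rotorod: a 1 in. knurled rod at 6 rpm, where failure to hold on for 1 min in each of three trials counted as deficit. Read at the stated time after dosing.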

Rattus norvegicus [6] = assay: Anticonvulsant activity in Sprague-Dawley rat assessed as protection against maximal electroshock-induced seizures at 30 mg/kg, po after 2 hrs; type: functional, organism-based; design: dose 30 mg/kg
Procedure, shortened: (§2)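 Male Sprague-Dawley rats dosed orally at 30 mg/kg and tested at 0.25, 0.5, 1, 2 and 4 h. Seizures were induced by 60 Hz alternating current at 150 mA for 0.2 s through corneal electrodes, after a drop of 0.9% NaCl in each eye. Protection meant abolition of hindlimb tonic extension. Reported as protected/tested, usually 4 rats per time point.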

Rattus norvegicus [7] = assay: Anticonvulsant activity in Sprague-Dawley rat assessed as protection against maximal electroshock-induced seizures at 30 mg/kg, po after 0.5 hrs; type: functional, organism-based; design: dose 30 mg/kg; procedure, shortened: as §2
Rattus norvegicus [8] = assay: Anticonvulsant activity in Sprague-Dawley rat assessed as protection against maximal electroshock-induced seizures at 30 mg/kg, po after 0.25 hrs; type: functional, organism-based; design: dose 30 mg/kg; procedure, shortened: as §2
Mus musculus [9] = assay: Neurotoxicity in albino mouse assessed as minimal motor impairment at 300 mg/kg, ip after 4 hrs by rotorod test; type: toxicity, organism-based; design: dose 300 mg/kg, route intraperitoneal; conditions: in vivo
Procedure, shortened: (§3)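 Male albino mice (Carworth Farms No. 1) were dosed ip with suspensions in 0.5% methylcellulose and put on a 1 in. knurled rod rotating at 6 rpm at set times after dosing. Neurotoxicity meant failure to stay on the rod for at least 1 min in each of three trials. Scored as impaired/tested.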

Mus musculus [10] = assay: Neurotoxicity in albino mouse assessed as minimal motor impairment at 100 mg/kg, ip after 4 hrs by rotorod test; type: toxicity, organism-based; design: dose 100 mg/kg, route intraperitoneal; conditions: in vivo; procedure, shortened: as §3
Mus musculus [11] = assay: Neurotoxicity in albino mouse assessed as minimal motor impairment at 30 mg/kg, ip after 4 hrs by rotorod test; type: toxicity, organism-based; design: dose 30 mg/kg, route intraperitoneal; conditions: in vivo; procedure, shortened: as §3
Mus musculus [12] = assay: Anticonvulsant activity in albino mouse assessed as protection against subcutaneous pentetrazole-induced seizures at 300 mg/kg, ip after 4 hrs; type: functional, organism-based; design: dose 300 mg/kg
Procedure, shortened: (§4)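 Male albino mice (Carworth Farms No. 1) received compound ip in 0.5% methylcellulose, then pentetrazole 85 mg/kg sc in 0.9% NaCl at 0.5 or 4 h. Mice were watched for at least 30 min. Protection meant no threshold seizure, defined as a single clonic spasm lasting at least 5 s. Scored as protected/tested.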

Mus musculus [13] = assay: Anticonvulsant activity in albino mouse assessed as protection against subcutaneous pentetrazole-induced seizures at 100 mg/kg, ip after 4 hrs; type: functional, organism-based; design: dose 100 mg/kg; procedure, shortened: as §4
Mus musculus [14] = assay: Anticonvulsant activity in albino mouse assessed as protection against subcutaneous pentetrazole-induced seizures at 300 mg/kg, ip after 0.5 hrs; type: functional, organism-based; design: dose 300 mg/kg; procedure, shortened: as §4
Mus musculus [15] = assay: Anticonvulsant activity in albino mouse assessed as protection against subcutaneous pentetrazole-induced seizures at 30 mg/kg, ip after 4 hrs; type: functional, organism-based; design: dose 30 mg/kg; procedure, shortened: as §4
Mus musculus [16] = assay: Anticonvulsant activity in albino mouse assessed as protection against subcutaneous pentetrazole-induced seizures at 100 mg/kg, ip after 0.5 hrs; type: functional, organism-based; design: dose 100 mg/kg; procedure, shortened: as §4
Mus musculus [17] = assay: Anticonvulsant activity in albino mouse assessed as protection against subcutaneous pentetrazole-induced seizures at 30 mg/kg, ip after 0.5 hrs; type: functional, organism-based; design: dose 30 mg/kg; procedure, shortened: as §4
Mus musculus [18] = assay: Anticonvulsant activity in albino mouse assessed as protection against maximal electroshock-induced seizures at 300 mg/kg, ip after 4 hrs; type: functional, organism-based; design: dose 300 mg/kg
Procedure, shortened: (§5)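 Male albino mice (Carworth Farms No. 1) were given the compound ip as a suspension in 0.5% methylcellulose at 3–300 mg/kg. MES testing was at 0.5 and 4 h, sometimes also at 0.25 and 1 h. Current was 60 Hz, 50 mA, 0.2 s via corneal electrodes, with saline eye drops. Protection meant no hindlimb tonic extension, scored as protected/tested.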

Mus musculus [19] = assay: Anticonvulsant activity in albino mouse assessed as protection against maximal electroshock-induced seizures at 30 mg/kg, ip after 4 hrs; type: functional, organism-based; design: dose 30 mg/kg; procedure, shortened: as §5
Mus musculus [20] = assay: Anticonvulsant activity in albino mouse assessed as protection against maximal electroshock-induced seizures at 300 mg/kg, ip after 0.5 hrs; type: functional, organism-based; design: dose 300 mg/kg; procedure, shortened: as §5
Mus musculus [21] = assay: Anticonvulsant activity in albino mouse assessed as protection against maximal electroshock-induced seizures at 100 mg/kg, ip after 0.5 hrs; type: functional, organism-based; design: dose 100 mg/kg; procedure, shortened: as §5
Mus musculus [22] = assay: Anticonvulsant activity in albino mouse assessed as protection against maximal electroshock-induced seizures at 30 mg/kg, ip after 0.5 hrs; type: functional, organism-based; design: dose 30 mg/kg; procedure, shortened: as §5
Mus musculus [23] = assay: Neurotoxicity in albino mouse assessed as minimal motor impairment at 30 mg/kg, ip after 0.5 hrs by rotorod test; type: toxicity, organism-based; design: dose 30 mg/kg, route intraperitoneal; conditions: in vivo; procedure, shortened: as §3
Rattus norvegicus [24] = assay: Neurotoxicity in Sprague-Dawley rat assessed as minimal motor impairment at 30 mg/kg, po after 1 hr by rotorod test; conditions: in vivo
Rattus norvegicus [25] = assay: Neurotoxicity in Sprague-Dawley rat assessed as minimal motor impairment at 30 mg/kg, po after 4 hrs by rotorod test; conditions: in vivo
Rattus norvegicus [26] = assay: Neurotoxicity in Sprague-Dawley rat assessed as minimal motor impairment at 30 mg/kg, po after 2 hrs by rotorod test; conditions: in vivo
Rattus norvegicus [27] = assay: Neurotoxicity in Sprague-Dawley rat assessed as minimal motor impairment at 30 mg/kg, po after 0.5 hrs by rotorod test; conditions: in vivo
Rattus norvegicus [28] = assay: Neurotoxicity in Sprague-Dawley rat assessed as minimal motor impairment at 30 mg/kg, po after 0.25 hrs by rotorod test; conditions: in vivo
[29] = Neurotoxicity in ip dosed albino mouse assessed as minimal motor impairment after 2 hrs by rotorod test; type: toxicity, organism-based; conditions: in vivo; procedure, shortened: as §1
Mus musculus [30] = assay: Protective index, ratio TD50 for albino mouse to ED50 for albino mouse by subcutaneous pentetrazole-induced seizure test after 2 hrs; type: functional
Mus musculus [31] = assay: Anticonvulsant activity in ip dosed albino mouse assessed as protection against subcutaneous pentetrazole-induced seizures after 2 hrs; type: functional
Rattus norvegicus [32] = assay: Anticonvulsant activity in Sprague-Dawley rat assessed as protection against maximal electroshock-induced seizures at 30 mg/kg, po after 4 hrs; type: functional, organism-based; design: dose 30 mg/kg; procedure, shortened: as §2
Rattus norvegicus [33] = assay: Anticonvulsant activity in Sprague-Dawley rat assessed as protection against maximal electroshock-induced seizures at 30 mg/kg, po after 1 hr; type: functional, organism-based; design: dose 30 mg/kg; procedure, shortened: as §2
Mus musculus [34] = assay: Neurotoxicity in albino mouse assessed as minimal motor impairment at 300 mg/kg, ip after 0.5 hrs by rotorod test; type: toxicity, organism-based; design: dose 300 mg/kg, route intraperitoneal; conditions: in vivo; procedure, shortened: as §3
Mus musculus [35] = assay: Neurotoxicity in albino mouse assessed as minimal motor impairment at 100 mg/kg, ip after 0.5 hrs by rotorod test; type: toxicity, organism-based; design: dose 100 mg/kg, route intraperitoneal; conditions: in vivo; procedure, shortened: as §3
Mus musculus [36] = assay: Anticonvulsant activity in albino mouse assessed as protection against maximal electroshock-induced seizures at 100 mg/kg, ip after 4 hrs; type: functional, organism-based; design: dose 100 mg/kg; procedure, shortened: as §5

| SMILES | Ratio TD50/ED50 (Mus musculus [3]) | ED50 (Mus musculus [4]) [mg/kg] | Activity (Rattus norvegicus [6]) | Activity (Mus musculus [9]) | Activity (Mus musculus [10]) | Activity (Mus musculus [11]) | Activity (Mus musculus [12]) | Activity (Mus musculus [13]) | Activity (Mus musculus [14]) | Activity (Mus musculus [15]) | Activity (Mus musculus [16]) | Activity (Mus musculus [17]) | Activity (Mus musculus [18]) | Activity (Mus musculus [19]) | Activity (Mus musculus [20]) | Activity (Mus musculus [22]) | Activity (Mus musculus [23]) | Activity (Rattus norvegicus [24]) | Activity (Rattus norvegicus [25]) | Activity (Rattus norvegicus [26]) | further results |
| --- | --- | --- | --- | --- | --- | --- | --- | --- | --- | --- | --- | --- | --- | --- | --- | --- | --- | --- | --- | --- | --- |
| CC[C@H](CO)NCc1ccc2oc3cc(OC)ccc3c(=O)c2c1 | 2.51 | 107 | inactive | Non-toxic | Non-toxic | Non-toxic | inactive | inactive | inactive | inactive | inactive | inactive | Active | inactive | Active | inactive | Non-toxic | Non-toxic | Non-toxic | Non-toxic | Ratio TD50/ED50 (Mus musculus [1]): <1.54; ED50 (Mus musculus [2]): > 175 mg/kg; TD50 at 1 h [5]: 269 mg/kg; Activity (Rattus norvegicus [7]): inactive; Activity (Rattus norvegicus [8]): inactive; Activity (Mus musculus [21]): Active; Activity (Rattus norvegicus [27]): Non-toxic; Activity (Rattus norvegicus [28]): Non-toxic |
| C[C@@H](CO)NCc1ccc2oc3ccc(Cl)cc3c(=O)c2c1 | 3.93 | 79.7 | inactive | Non-toxic | Non-toxic | Non-toxic | inactive | inactive | inactive | inactive | inactive | inactive | Active | inactive | inactive | inactive | Non-toxic | Non-toxic | Non-toxic | Non-toxic | TD50 at 2 h [29]: 313 mg/kg; Ratio TD50/ED50 (Mus musculus [30]): <0.84; ED50 (Mus musculus [31]): > 375 mg/kg; Activity (Rattus norvegicus [32]): inactive; Activity (Rattus norvegicus [33]): inactive; Activity (Mus musculus [34]): Non-toxic; Activity (Mus musculus [35]): Non-toxic; Activity (Mus musculus [36]): Active; Activity (Rattus norvegicus [27]): Non-toxic; Activity (Rattus norvegicus [28]): Non-toxic |
